Assay results published in ChEMBL document CHEMBL4007489, “First Bispecific Inhibitors of the Epidermal Growth Factor Receptor Kinase and the NF-κB Activity As Novel Anticancer Agents” (J Med Chem, 2017).
pIC50: −log10 of the molar value. The source made the active and inactive calls. The rule behind the calls is not given here.

What was measured:
[1] = target: Transcription factor p65 (Homo sapiens) (UniProt Q04206); experiment: Inhibition of IL-1beta-stimulated nuclear translocation of GFP-tagged NF-kappaB-p65 (unknown origin) expressed in CHO cells preincubated with IL-1beta for 30 mins followed by compound addition by fluorescence assay; assay type: cell-based
Sequence of Transcription factor p65 (Homo sapiens) (Q04206 whole entry, the tested form may be a part): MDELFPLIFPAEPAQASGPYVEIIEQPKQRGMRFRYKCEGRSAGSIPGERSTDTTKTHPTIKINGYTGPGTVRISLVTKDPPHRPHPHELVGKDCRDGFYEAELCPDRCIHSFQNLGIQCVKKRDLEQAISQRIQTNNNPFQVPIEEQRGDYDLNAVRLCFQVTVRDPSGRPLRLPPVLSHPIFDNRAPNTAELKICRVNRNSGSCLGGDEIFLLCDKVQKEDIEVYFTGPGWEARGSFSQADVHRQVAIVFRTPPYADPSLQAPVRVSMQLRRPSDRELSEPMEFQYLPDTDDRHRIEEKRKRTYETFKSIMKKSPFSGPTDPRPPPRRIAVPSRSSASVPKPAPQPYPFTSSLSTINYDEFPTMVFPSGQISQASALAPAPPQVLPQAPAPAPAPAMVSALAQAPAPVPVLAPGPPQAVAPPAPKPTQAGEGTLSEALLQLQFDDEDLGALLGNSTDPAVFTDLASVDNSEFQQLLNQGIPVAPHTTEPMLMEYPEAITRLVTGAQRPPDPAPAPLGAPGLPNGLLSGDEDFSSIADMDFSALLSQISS
Summary of the method: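 A GFP-NF-κB-p65 fusion was used; cells were stimulated for 30 min with 25 ng/mL IL-1β. Translocation of the fusion protein from cytoplasm to nucleus was imaged, and the system automatically quantified the ratio of cytoplasmic to nuclear fluorescence per well.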

[2] = target: T1, Proteasome Macropain subunit MB1 (Homo sapiens) (UniProt P28074); experiment: Inhibition of chymotrypsin like activity of 26S proteasome derived from human MDA-MB-231 cells at 1 uM
T1 sequence (whole entry): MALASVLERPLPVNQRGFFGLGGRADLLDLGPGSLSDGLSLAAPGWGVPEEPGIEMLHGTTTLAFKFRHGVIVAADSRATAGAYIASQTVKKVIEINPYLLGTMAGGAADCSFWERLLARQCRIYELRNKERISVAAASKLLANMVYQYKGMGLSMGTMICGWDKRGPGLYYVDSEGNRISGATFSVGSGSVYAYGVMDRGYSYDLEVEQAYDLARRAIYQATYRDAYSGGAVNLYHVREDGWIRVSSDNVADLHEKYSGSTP
Summary of the method: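 Total protein extract from MDA-MB-231 cells served as the source of 26S proteasome. Trypsin-like, chymotrypsin-like and caspase-like activities were each measured with a specific fluorigenic peptide substrate.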

[3] = target: T2, Proteasome component C5 (Homo sapiens) (UniProt P20618); details: 1 uM
T2 sequence (whole entry): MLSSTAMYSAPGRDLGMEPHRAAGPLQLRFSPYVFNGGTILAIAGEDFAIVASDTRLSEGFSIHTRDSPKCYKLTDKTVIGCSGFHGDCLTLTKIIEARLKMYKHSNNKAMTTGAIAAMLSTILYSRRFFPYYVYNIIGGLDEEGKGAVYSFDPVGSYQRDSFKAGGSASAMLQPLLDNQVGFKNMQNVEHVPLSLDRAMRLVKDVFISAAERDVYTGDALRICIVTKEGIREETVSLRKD

[4] = target: Proteasome Macropain subunit (Homo sapiens) (UniProt P49721); details: 1 uM
[5] = target: Protein kinase C iota type (Homo sapiens) (UniProt P41743); experiment: Inhibition of TNFalpha-stimulated PKCI in human U937 cells assessed as residual activity at 10 uM in presence of ATP relative to control; assay type: cell-based
[6] = target: T3, Epidermal growth factor receptor (Homo sapiens, UniProt P00533); experiment: biochemical; assay type: cell-based
T3 sequence (P00533 whole entry): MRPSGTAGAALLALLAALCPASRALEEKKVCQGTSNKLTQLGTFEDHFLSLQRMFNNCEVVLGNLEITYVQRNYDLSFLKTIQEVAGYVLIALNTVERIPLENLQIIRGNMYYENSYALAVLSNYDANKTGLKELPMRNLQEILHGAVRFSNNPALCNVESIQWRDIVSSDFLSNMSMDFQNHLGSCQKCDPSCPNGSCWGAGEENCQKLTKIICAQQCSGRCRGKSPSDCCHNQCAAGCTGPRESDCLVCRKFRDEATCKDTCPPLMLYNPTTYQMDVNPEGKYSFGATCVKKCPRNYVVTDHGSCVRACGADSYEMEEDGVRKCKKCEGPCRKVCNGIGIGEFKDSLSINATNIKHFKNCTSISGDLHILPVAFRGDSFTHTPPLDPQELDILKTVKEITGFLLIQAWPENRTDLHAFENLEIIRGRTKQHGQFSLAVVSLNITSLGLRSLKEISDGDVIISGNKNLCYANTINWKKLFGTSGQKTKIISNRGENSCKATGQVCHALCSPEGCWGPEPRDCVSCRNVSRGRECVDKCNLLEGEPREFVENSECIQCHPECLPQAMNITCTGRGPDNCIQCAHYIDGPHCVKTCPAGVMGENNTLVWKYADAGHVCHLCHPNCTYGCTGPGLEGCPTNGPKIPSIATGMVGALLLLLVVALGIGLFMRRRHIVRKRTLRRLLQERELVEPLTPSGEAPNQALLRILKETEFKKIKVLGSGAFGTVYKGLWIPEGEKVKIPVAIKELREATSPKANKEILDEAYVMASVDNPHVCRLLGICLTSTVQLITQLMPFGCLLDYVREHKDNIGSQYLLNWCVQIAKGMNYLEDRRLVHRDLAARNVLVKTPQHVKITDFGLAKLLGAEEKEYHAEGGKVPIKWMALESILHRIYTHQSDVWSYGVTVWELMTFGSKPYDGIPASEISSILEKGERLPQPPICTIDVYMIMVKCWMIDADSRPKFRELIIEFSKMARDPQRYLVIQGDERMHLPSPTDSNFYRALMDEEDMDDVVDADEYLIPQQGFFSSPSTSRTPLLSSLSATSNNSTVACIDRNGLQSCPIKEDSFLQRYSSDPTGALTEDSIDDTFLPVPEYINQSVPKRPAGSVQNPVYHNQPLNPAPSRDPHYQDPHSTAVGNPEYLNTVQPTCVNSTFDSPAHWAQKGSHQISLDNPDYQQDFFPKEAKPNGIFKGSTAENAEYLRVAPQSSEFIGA

cells = assay type: cell-based; details: Homo sapiens, U-937
[7] = target: Inhibitor of nuclear factor kappa-B kinase subunit alpha (Homo sapiens) (UniProt O15111); experiment: Inhibition of TNFalpha-stimulated IKKalpha in human U937 cells assessed as residual activity at 10 uM in presence of ATP relative to control; assay type: cell-based
[8] = target: Inhibitor of nuclear factor kappa-B kinase subunit beta (Homo sapiens) (UniProt O14920); experiment: Inhibition of TNFalpha-stimulated IKKbeta in human U937 cells assessed as residual activity at 10 uM in presence of ATP relative to control; assay type: cell-based
Sequence of Inhibitor of nuclear factor kappa-B kinase subunit beta (Homo sapiens) (O14920 whole entry): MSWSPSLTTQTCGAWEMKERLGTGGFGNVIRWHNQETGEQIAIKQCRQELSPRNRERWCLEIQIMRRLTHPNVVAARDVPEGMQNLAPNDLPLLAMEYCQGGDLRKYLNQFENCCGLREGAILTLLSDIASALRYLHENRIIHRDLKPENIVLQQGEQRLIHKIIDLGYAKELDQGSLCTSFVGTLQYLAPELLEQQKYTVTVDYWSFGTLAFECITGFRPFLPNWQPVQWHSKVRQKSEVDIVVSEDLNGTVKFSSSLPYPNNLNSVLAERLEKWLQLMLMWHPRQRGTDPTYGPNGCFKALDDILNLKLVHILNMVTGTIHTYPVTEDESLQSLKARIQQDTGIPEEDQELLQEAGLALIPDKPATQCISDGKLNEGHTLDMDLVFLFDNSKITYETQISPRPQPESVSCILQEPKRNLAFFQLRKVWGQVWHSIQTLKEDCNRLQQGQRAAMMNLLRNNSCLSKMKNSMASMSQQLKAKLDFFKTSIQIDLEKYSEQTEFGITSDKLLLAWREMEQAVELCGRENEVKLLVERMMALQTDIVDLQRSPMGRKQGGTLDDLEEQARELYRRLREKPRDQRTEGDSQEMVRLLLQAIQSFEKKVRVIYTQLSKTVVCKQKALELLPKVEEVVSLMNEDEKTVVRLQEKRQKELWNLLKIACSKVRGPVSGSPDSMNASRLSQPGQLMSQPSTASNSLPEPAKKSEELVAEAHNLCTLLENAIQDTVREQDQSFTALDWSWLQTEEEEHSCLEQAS

[9] = target: Protein kinase C zeta type (Homo sapiens) (UniProt Q05513); experiment: Inhibition of TNFalpha-stimulated PKCzeta in human U937 cells assessed as residual activity at 10 uM in presence of ATP relative to control; assay type: cell-based
Sequence of Protein kinase C zeta type (Homo sapiens) (Q05513 whole entry): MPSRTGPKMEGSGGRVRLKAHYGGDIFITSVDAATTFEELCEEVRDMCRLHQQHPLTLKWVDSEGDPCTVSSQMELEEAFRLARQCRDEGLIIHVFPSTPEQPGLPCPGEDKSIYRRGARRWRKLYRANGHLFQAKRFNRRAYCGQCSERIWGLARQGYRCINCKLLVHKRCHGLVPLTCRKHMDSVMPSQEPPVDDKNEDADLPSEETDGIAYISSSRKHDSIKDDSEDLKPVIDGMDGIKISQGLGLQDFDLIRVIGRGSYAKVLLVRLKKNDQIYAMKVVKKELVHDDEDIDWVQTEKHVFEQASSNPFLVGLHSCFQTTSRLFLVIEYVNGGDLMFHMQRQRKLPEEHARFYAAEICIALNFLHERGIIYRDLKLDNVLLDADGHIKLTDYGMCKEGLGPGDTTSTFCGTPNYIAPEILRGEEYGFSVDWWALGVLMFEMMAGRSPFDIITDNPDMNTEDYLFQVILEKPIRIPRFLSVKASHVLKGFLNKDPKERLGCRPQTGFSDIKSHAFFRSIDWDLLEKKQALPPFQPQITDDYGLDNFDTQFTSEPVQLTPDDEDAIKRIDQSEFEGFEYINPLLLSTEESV

[10] = target: T4, Receptor-interacting serine/threonine-protein kinase 2 (Homo sapiens, UniProt O43353); experiment: Inhibition of TNFalpha-stimulated RIPK2 in human U937 cells assessed as residual activity at 10 uM in presence of ATP relative to control; assay type: cell-based
T4 sequence (O43353 whole entry): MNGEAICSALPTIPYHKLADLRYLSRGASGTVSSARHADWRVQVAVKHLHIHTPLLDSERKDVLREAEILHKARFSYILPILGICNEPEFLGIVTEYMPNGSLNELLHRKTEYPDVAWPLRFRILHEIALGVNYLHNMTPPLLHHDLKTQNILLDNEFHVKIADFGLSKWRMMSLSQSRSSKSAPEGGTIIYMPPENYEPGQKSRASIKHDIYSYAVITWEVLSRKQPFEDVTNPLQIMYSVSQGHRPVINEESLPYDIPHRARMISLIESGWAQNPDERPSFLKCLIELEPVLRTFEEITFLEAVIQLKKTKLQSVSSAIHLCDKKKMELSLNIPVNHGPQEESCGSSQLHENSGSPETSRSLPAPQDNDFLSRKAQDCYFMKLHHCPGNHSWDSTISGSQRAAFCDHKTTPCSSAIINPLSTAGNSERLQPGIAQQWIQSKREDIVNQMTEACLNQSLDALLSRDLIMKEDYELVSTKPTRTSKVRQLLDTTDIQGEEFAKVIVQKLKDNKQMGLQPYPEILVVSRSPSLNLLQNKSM

[11] = target: Mitogen-activated protein kinase 14 (Homo sapiens) (UniProt Q16539); experiment: Inhibition of TNFalpha-stimulated SAPK2a in human U937 cells assessed as residual activity at 10 uM in presence of ATP relative to control; assay type: cell-based
[12] = target: Mitogen-activated protein kinase kinase kinase 7 (Homo sapiens) (UniProt O43318); experiment: Inhibition of TNFalpha-stimulated TAK1 in human U937 cells assessed as residual activity at 10 uM in presence of ATP relative to control; assay type: cell-based
Sequence of Mitogen-activated protein kinase kinase kinase 7 (Homo sapiens) (O43318 whole entry): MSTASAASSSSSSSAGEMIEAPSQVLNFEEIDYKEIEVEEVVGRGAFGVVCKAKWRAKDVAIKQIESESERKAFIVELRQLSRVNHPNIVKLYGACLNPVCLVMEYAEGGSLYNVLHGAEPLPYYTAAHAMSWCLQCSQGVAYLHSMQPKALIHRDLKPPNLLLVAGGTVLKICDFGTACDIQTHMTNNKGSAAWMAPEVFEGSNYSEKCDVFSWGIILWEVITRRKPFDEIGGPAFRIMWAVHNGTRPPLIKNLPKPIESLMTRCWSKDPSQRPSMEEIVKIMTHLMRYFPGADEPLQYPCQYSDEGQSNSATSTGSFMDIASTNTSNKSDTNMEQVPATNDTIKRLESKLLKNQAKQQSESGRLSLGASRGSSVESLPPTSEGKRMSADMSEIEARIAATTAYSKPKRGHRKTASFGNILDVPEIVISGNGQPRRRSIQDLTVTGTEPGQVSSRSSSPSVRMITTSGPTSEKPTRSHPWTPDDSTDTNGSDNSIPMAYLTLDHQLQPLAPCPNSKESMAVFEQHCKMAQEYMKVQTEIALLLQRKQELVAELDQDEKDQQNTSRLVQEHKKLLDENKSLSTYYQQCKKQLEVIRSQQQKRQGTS

[13] = target: Serine/threonine-protein kinase TBK1 (Homo sapiens) (UniProt Q9UHD2); experiment: Inhibition of TNFalpha-stimulated TBK1 in human U937 cells assessed as residual activity at 10 uM in presence of ATP relative to control; assay type: cell-based
Sequence of Serine/threonine-protein kinase TBK1 (Homo sapiens) (Q9UHD2 whole entry): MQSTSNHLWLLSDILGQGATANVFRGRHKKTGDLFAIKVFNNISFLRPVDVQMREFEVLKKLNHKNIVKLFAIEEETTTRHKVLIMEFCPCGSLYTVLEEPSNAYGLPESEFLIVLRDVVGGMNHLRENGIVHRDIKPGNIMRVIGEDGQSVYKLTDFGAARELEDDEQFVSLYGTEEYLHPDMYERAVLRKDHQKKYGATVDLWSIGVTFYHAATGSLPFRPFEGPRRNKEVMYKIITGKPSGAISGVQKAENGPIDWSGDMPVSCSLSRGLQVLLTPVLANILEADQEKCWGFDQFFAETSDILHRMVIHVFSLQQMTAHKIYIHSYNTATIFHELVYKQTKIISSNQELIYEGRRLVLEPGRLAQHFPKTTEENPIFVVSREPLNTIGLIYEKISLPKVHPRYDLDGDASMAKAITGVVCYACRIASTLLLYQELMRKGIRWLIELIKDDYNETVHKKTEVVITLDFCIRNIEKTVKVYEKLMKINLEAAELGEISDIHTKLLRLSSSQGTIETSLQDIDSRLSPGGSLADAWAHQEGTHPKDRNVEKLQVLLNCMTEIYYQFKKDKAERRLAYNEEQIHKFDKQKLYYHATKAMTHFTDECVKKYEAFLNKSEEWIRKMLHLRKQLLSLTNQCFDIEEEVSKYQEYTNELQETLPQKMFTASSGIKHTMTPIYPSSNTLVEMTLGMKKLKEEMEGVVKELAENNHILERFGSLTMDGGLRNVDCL

[14] = target: T4, Receptor-interacting serine/threonine-protein kinase 2; experiment: Inhibition of TNFalpha-stimulated RIPK2 in human U937 cells in presence of 5 uM ATP; assay type: cell-based
MDA-MB-231 [15] = experiment: cells; assay type: functional; details: Homo sapiens, MDA-MB-231, 48 h
Homo sapiens [16] = species on record: Homo sapiens; details: at 10 µM;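 also: luciferase reporter readout of NF-kappaB activity in human U937 cells, compound added 3 h before TNFalpha stimulation, signal read 2.5 h after stimulation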
[17] = target: T3, Epidermal growth factor receptor; details: at 150 nM
[18] = target: Transcription factor p65 (Homo sapiens) (UniProt Q04206); experiment: Inhibition of IL-1beta-stimulated nuclear translocation of GFP-tagged NF-kappaB-p65 (unknown origin) expressed in CHO cells at 15 uM preincubated with IL-1beta for 30 mins followed by compound addition by fluorescence assay; assay type: cell-based
[19] = target: Transcription factor p65 (Homo sapiens) (UniProt Q04206); experiment: Inhibition of NF-kappaB-p65 binding to NF-kappaB response element oligonucleotide in nuclear extracts of 12 hrs compound pre-treated human MDA-MB-231 cells at 2.5 to 15 uM by ELISA
Summary of the method: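 MDA-MB-231 cells treated with compound or DMSO for 12 h; in some runs TNFα (20 ng/mL final) added for a further 20 min at 37 °C. Nuclear extracts prepared on ice and protein measured by Bradford. 5 μg of extract incubated on plate-immobilized NF-κB response element oligonucleotide. Bound complexes detected with anti-p65 primary and HRP secondary antibody, read at 450 nm. Specificity checked by competition with free oligonucleotide; triplicates.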

MDA-MB-231 [20] = experiment: Antitumor activity against human MDA-MB-231 cells xenografted in NMRI nu/nu mouse at 25 mg/kg, sc administered 5 days post tumor cell inoculation treated for 14 days followed by treatment pause for 6 days followed by treatment continuation on every second day until day 28 measured on day 7, 14 and day 28; assay type: functional, organism-based
Summary of the method: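 MDA-MB-231 cells, 2 × 10^6 per site in Matrigel, injected into both flanks of female NMRI nu/nu mice about 8 weeks old; 6 mice per group. From day 5 after inoculation (day 1), sc dosing in PBS/propylene glycol 80:20. Dosing every weekday for 14 days, then a 6-day pause, then every second day from day 21 to sacrifice on day 28. Tumor diameters measured weekly by calipers; unpaired two-tailed t test against vehicle.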

[21] = target: Transcription factor p65 (Homo sapiens) (UniProt Q04206); experiment: Inhibition of IL-1beta-stimulated nuclear translocation of GFP-tagged NF-kappaB-p65 (unknown origin) expressed in CHO cells at 15 uM preincubated with IL-1beta for 30 mins followed by compound addition in presence of Pluronic F127 by fluorescence assay; assay type: cell-based
[22] = Solubility in water; assay type: physicochemical; details: buffer
[23] = target: Receptor tyrosine-protein kinase erbB-4 (Homo sapiens) (UniProt Q15303); details: 0.5 uM
Homo sapiens [24] = species on record: Homo sapiens; experiment: Inhibition of TNFalpha-stimulated NF-kappaB (unknown origin) expressed in human U937 cells at 1 to 5 uM incubated for 3 hrs followed by TNFalpha stimulation measured after 2.5 hrs by luciferase reporter gene assay; assay type: cell-based

With `CC(C)C[C@H](NC(=O)[C@H](Cc1ccccc1)NC(=O)c1cnccn1)B(O)O` the inhibition [1] was “Dose-dependent effect”, the inhibition [2] was “Active” and the inhibition [3] was “Active”. The inhibition [4] was “Active”.

Compound `S=C(NCc1ccccc1)Nc1ccc2ncnc(Nc3cccc(Br)c3)c2c1` has an Activity [5] of 106%, a pIC50 [6] of 7.76 and a pIC50 (cells) of 5.39. The Activity [7] was 117%, the Activity [8] was 100% and the Activity [9] was 92%. For the same compound, the Activity [10] was 54%, the Activity [11] was 78% and the Activity [12] was 106%. For the same compound, the Activity [13] was 92%, the pIC50 [14] was < 5.00 and the GI50 (MDA-MB-231 [15]) was 9.5 µM. For the same compound, the inhibition (Homo sapiens [16]) was 97% and the inhibition [17] was 86.1%.

With `COc1cc2ncnc(Nc3ccc(F)c(Cl)c3)c2cc1OCCCN1CCOCC1` [GEFITINIB] the inhibition [18] was “inactive”, the inhibition [19] was “inactive” and the TGI (MDA-MB-231 [20]) was “Active”. For the same compound, the inhibition [21] was “inactive”, the solubility [22] was “Soluble” and the inhibition [23] was 46 to 76%.

For `O=C1NC(=O)/C(=C/c2cccc(C(F)(F)F)c2)S1`, the inhibition (Homo sapiens [24]) was “inactive”.
